Results on 7 compounds are retold here after publication PMC4554820 (Bioorganic & medicinal chemistry, 2015).

Series [1] addresses T1, GAPDH (Oryctolagus cuniculus, UniProt P46406). The conditions noted are these: HPLC-HRMS, cited from earlier work; for Products, GAPDH tryptic peptide V233-R246: comparison/previous work.
For series [2] the following is noted: PBS buffer, pH = 7.6; cited from earlier work.
In series [3] the target is T1, GAPDH. Put plainly: Reversibility of GAPDH inhibition by DTT. As to conditions: GAPDH incubated with compound 1 hr, then DTT (10 mM) 1 hr. The class given is biochemical.
A short description of series [4]: Kinetic UV-vis decomposition in the presence of glutathione. Format: physicochemical. The conditions noted are these: PBS pH 7.4 + 2-fold GSH, room temperature.
Series [5] is classed as physicochemical. As to conditions: for k (min^−1) in 1:1 MeOH : 0.1 N NaOH / k (min^−1) in 1:1 MeOH : PBS / t1/2 (min) in 1:1 MeOH : 0.1 N NaOH: decomposition; for k (min^−1) in 1:1 MeOH : PBS: 1:1 MeOH:PBS (100 mM, pH 7.4), room temperature. In short, it runs like this:
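The test compound in MeOH (1 mL) was mixed with 1 mL of 100 mM PBS pH 7.4 or 0.1 M NaOH in a sealed cuvette at rt. Loss of absorbance at 667 nm was read every 15 min for 10 h. Rate constants and half-lives came from the exponential decay.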

Series [6] relates to human platelet aggregation induced by ADP. Put plainly: Platelet aggregation inhibition. The class given is cell-based. As to conditions: PRP, ADP 5 μM. In short, it runs like this:
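Human PRP came from blood spun at 100 g for 10 min, and PPP from PRP spun at 4500 g for 10 min. PRP or PPP plus CaCl₂ (2 mM) went into wells. The test compound (100, 75, 50, 10 µM) was added for 20 min at rt, then ADP 5 µM. Light transmission was read every 20 s with double-orbital agitation and normalised to PPP = 100% and PRP = 0%.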

In series [7] the test system is human platelet activation induced by (ADP). Kind of series: Platelet activation inhibition. The class given is cell-based. As to conditions: for platelet activation inhibition: PRP, ADP 5 μM.
Series [8] deals with porcine liver esterase (PLE). Put plainly: Kinetic UV-vis decomposition in the presence of porcine liver esterase. The class given is in vitro ADME. As to conditions: PBS buffer (3 % DMF) + PLE.
Series [9] has as its target T1, GAPDH. Kind of series: HPLC-HRMS assay of GAPDH modification. Format: biochemical. The conditions noted are these: incubated 1 hr rt, tryptic digestion. In outline: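 Lyophilised GAPDH dissolved in 100 mM PBS pH 7.4, concentration set by A280 (ε 14600 M⁻¹cm⁻¹). Protein 100 µM final with test compound 1 mM final (added from MeOH stock) in water, 1 h rt. Trypsin digest (20:1 ratio) at 37 °C for 17 h, then diluted to 10 µM peptide. C18 LC with 0.1% formic acid water/MeOH gradient (5–95% over 10 min). Orbitrap HRMS, positive ESI. No-compound control.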

Where [10] appears, read: 1:1 MeOH:phosphate buffered saline, pH 7.4.

Entries after “also recorded” stand apart in the source; their conditions may differ. Where a name gives a salt, the structure may show the parent alone. Read-outs that look alike come from different tables or passages of the source.

T1 sequence (P46406 whole entry): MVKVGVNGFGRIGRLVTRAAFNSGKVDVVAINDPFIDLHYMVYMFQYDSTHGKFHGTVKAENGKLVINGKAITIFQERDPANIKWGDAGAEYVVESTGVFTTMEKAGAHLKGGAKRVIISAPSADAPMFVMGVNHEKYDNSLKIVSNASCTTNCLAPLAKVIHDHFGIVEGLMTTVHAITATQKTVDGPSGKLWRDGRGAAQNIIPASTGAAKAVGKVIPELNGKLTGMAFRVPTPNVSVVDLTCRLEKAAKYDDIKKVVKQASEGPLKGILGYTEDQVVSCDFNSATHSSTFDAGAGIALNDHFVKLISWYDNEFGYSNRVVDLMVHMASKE

Take `[Na+].[Na+].[O-][N+]([O-])=NO` [AS, Angeli’s salt (Na2N2O3, AS)]: on GAPDH [1], the “Products, GAPDH tryptic peptide V233-R246” value is “sulfinamide as a major product and sulfinic acid as a minor product; also recorded: Sulfinamide; RSONH2; also recorded: Sulfinic acid; RSOOH”. In addition, at GAPDH [1] (comparison), the “Products, GAPDH tryptic peptide I144-K160” value is recorded as “Internal disulfide; RSSR”.
On to `CC(=O)OC1(N=O)CCCCC1` [Compound 1, 1-nitrosocyclohexyl acetate], for which the “Products, GAPDH tryptic peptide V233-R246” value on GAPDH [1] is “sulfinic acid as a major product”.
For `O=NC1(OC(=O)C(F)(F)F)CCCCC1` [Compound 2, 1-nitrosocyclohexyl trifluoroacetate], the “t1/2 of HNO release” value in series [2] was 121 milliseconds (ms). In addition, at GAPDH [1], the “Products, GAPDH tryptic peptide V233-R246” value was “sulfinamide as a major product and sulfinic acid as a minor product”.
As to `CC(=O)OC1(N=O)CCOCC1` [Compound 4, 4-Nitrosotetrahydro-2H-pyran-4-yl acetate], the “% of GAPDH activity restored by the addition of DTT” value (“% of GAPDH activity restored” for short) at GAPDH [3] was 22%. Further, in [4], the “k (min^−1) in PBS + 2-fold GSH” value was 0.011 min⁻¹ and the “t1/2 (min) in PBS + 2-fold GSH” value amounted to 65 min. Further, in series [5] (1:1 MeOH:0.1 N NaOH), the half-life at 30 mM worked out at 0.2 h and the “k (min^−1) in 1:1 MeOH : 0.1 N NaOH” value is 0.057 min⁻¹. Besides, the half-life at 30 mM in series [5] (setting [10]) came out at 13 h. For the same compound, the “k (min^−1) in 1:1 MeOH : PBS” value in [5] was determined as 0.00089 min⁻¹.
As to `CC(C)(C)C(=O)OC1(N=O)CCOCC1` [Compound 5, 4-Nitrosotetrahydro-2H-pyran-4-yl pivalate], in series [4], the “k (min^−1) in PBS + 2-fold GSH” value was determined as 0.007 min⁻¹ and the “t1/2 (min) in PBS + 2-fold GSH” value was 99 min. For the same compound, in [5] (1:1 MeOH:0.1 N NaOH), the half-life at 30 mM is 31.2 h and the “k (min^−1) in 1:1 MeOH : 0.1 N NaOH” value turned out to be 0.00037 min⁻¹. In series [5] (setting [10]), this compound gave a half-life at 30 mM of 31.7 h. In addition, in series [5], the “k (min^−1) in 1:1 MeOH : PBS” value amounted to 0.00036 min⁻¹.
For `O=NC1(OC(=O)C(Cl)(Cl)Cl)CCOCC1` [Compound 6, 4-Nitrosotetrahydro-2H-pyran-4-yl 2,2,2-trichloroacetate], the “inhibition of platelet aggregation” value is “no effect” in [6] (10 μM, compared with positive control (PRP + ADP)); “Complete inhibition” in series [6] (100 μM, 20 min incubation rt); “intermediate activities” in series [6] (50 and 75 μM). In addition, at GAPDH [3], the “% of GAPDH activity restored” value turned out to be 19%. For the same compound, the platelet activation inhibition result in [7] (1 μM) is “lower activity”; in [7] (100, 75, 50, and 10 μM) it was “potent and similar effect”. Further, the “inhibition of expression of the activated marker (CD62P)” value in [7] (10 μM, PRP incubated with ADP (2 μM)) amounted to 83%. Besides, the “decomposition rate constant k with PLE” value in series [8] was 0.087 min⁻¹. The “k (min^−1) in PBS + 2-fold GSH” value in series [4] was found to be 0.173 min⁻¹. Also, the “t1/2 (min) in PBS + 2-fold GSH” value in series [4] came out at 4 min. The compound also returned a half-life at 30 mM in series [5] (setting [10]) of 0.833 h. Also, the “t1/2 (min) in 1:1 MeOH : 0.1 N NaOH” value in [5] (1:1 MeOH:0.1 N NaOH) is “decompose immediately and Fast”. The “k (min^−1) in 1:1 MeOH : PBS” value in series [5] came to 0.014 min⁻¹. Moreover, the “Products, GAPDH tryptic peptide I144-K160” value at GAPDH [9] is on record as “Internal disulfide; RSSR”. Moreover, the “Products, GAPDH tryptic peptide V233-R246” value on GAPDH [9] is given as “Sulfinamide; RSONH2; also recorded: Sulfinic acid; RSOOH”.
As to `CC(Cl)(Cl)C(=O)OC1(N=O)CCOCC1` [Compound 7, 4-Nitrosotetrahydro-2H-pyran-4-yl 2,2-dichloropropanoate], the “% of GAPDH activity restored” value on GAPDH [3] is 9%. For the same compound, the “decomposition rate constant k with PLE” value in series [8] amounted to 0.03 min⁻¹. Moreover, in series [4], the “k (min^−1) in PBS + 2-fold GSH” value worked out at 0.0578 min⁻¹ and the “t1/2 (min) in PBS + 2-fold GSH” value was 12 min. The compound also returned a half-life at 30 mM in [5] (setting [10]) of 2 h. The “t1/2 (min) in 1:1 MeOH : 0.1 N NaOH” value in series [5] (1:1 MeOH:0.1 N NaOH) is “decompose immediately and Fast”. Besides, the “k (min^−1) in 1:1 MeOH : PBS” value in series [5] was determined as 0.0058 min⁻¹. On GAPDH [9], the “Products, GAPDH tryptic peptide I144-K160” value is recorded as “Internal disulfide; RSSR” and the “Products, GAPDH tryptic peptide V233-R246” value was “Sulfinamide; RSONH2; also recorded: Sulfinic acid; RSOOH”.

By half-life is commonly meant how long it takes for the measured level to halve. A low value points to fast loss.
